Source: ChEMBL document CHEMBL3745714, “Fragment-based drug discovery of potent and selective MKK3/6 inhibitors” (Bioorg Med Chem Lett, 2016)
pIC50, pKd: −log10 of the molar value.

Key:
[1] = target: T1, Dual specificity mitogen-activated protein kinase kinase 3 (Homo sapiens, UniProt P46734); assay: Inhibition of MKK3 (unknown origin) using [gamma-33P]-ATP after 20 mins by radiometric assay
T1 sequence (P46734 whole entry): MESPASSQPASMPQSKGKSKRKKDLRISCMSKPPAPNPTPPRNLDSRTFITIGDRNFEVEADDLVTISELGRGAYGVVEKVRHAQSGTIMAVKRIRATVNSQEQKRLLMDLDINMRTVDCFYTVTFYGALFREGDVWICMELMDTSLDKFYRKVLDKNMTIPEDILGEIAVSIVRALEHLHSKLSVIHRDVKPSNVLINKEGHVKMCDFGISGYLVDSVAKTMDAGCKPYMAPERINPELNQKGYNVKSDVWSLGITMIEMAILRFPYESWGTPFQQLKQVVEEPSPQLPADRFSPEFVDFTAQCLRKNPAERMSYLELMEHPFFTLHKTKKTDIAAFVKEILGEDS

Homo sapiens [2] = species on record: Homo sapiens; assay: Selectivity ratio of IC50 for MKK3 (unknown origin) to IC50 for ERK2 (unknown origin)
[3] = target: Mitogen-activated protein kinase 14 (Homo sapiens, UniProt Q16539); assay: Inhibition of p38alpha phosphorylation in human TNFalpha-stimulated U937 cells treated 1 hr before by ELISA; type: cell-based, U-937
Outline: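 U937 human leukemic monocytes were pre-treated with compound across a dose range for one hour, then stimulated with TNFα. Phospho-p38α was quantified by ELISA, and IC50 was taken from the dose-response.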

Homo sapiens [4] = species on record: Homo sapiens; assay: Selectivity ratio of IC50 for MKK3 (unknown origin) to IC50 for TAK1 (unknown origin)
Homo sapiens [5] = species on record: Homo sapiens; assay: Selectivity ratio of IC50 for MKK3 (unknown origin) to IC50 for MEK2 (unknown origin)
Homo sapiens [6] = species on record: Homo sapiens; assay: Selectivity ratio of IC50 for MKK3 (unknown origin) to IC50 for p38gamma (unknown origin)
Homo sapiens [7] = species on record: Homo sapiens; assay: Selectivity ratio of IC50 for MKK3 (unknown origin) to IC50 for MEK1 (unknown origin)
Homo sapiens [8] = species on record: Homo sapiens; assay: Selectivity ratio of IC50 for MKK3 (unknown origin) to IC50 for MKK6 (unknown origin)
Homo sapiens [9] = species on record: Homo sapiens; assay: Selectivity ratio of IC50 for MKK3 (unknown origin) to IC50 for ERK1 (unknown origin)
Homo sapiens [10] = species on record: Homo sapiens; assay: Selectivity ratio of IC50 for MKK3 (unknown origin) to IC50 for ASK1 (unknown origin)
Homo sapiens [11] = species on record: Homo sapiens; assay: Selectivity ratio of IC50 for MKK3 (unknown origin) to IC50 for JNK1 (unknown origin)
Homo sapiens [12] = species on record: Homo sapiens; assay: Selectivity ratio of IC50 for MKK3 (unknown origin) to IC50 for MLK3 (unknown origin)
Homo sapiens [13] = species on record: Homo sapiens; assay: Selectivity ratio of IC50 for MKK3 (unknown origin) to IC50 for JNK2 (unknown origin)
Homo sapiens [14] = species on record: Homo sapiens; assay: Selectivity ratio of IC50 for MKK3 (unknown origin) to IC50 for p38alpha (unknown origin)
[15] = target: T1, Dual specificity mitogen-activated protein kinase kinase 3; assay: Binding affinity to MKK3 (unknown origin) by surface plasmon resonance assay
[16] = target: T2, Dual specificity mitogen-activated protein kinase kinase 6 (Homo sapiens, UniProt P52564); assay: Inhibition of MKK6 (unknown origin) using [gamma-33P]-ATP after 20 mins by radiometric assay
T2 sequence (P52564 whole entry): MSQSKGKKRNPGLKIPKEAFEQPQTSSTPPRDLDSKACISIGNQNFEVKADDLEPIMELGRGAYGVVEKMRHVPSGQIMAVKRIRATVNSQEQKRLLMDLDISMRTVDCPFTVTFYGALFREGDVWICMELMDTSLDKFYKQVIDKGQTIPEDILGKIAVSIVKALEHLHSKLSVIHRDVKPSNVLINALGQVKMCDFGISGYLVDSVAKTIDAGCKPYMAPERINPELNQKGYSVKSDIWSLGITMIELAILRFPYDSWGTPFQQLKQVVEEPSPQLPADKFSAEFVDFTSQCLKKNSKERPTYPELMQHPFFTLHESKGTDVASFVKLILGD

Mitogen-activated protein kinase 14, sequence (Q16539 whole entry): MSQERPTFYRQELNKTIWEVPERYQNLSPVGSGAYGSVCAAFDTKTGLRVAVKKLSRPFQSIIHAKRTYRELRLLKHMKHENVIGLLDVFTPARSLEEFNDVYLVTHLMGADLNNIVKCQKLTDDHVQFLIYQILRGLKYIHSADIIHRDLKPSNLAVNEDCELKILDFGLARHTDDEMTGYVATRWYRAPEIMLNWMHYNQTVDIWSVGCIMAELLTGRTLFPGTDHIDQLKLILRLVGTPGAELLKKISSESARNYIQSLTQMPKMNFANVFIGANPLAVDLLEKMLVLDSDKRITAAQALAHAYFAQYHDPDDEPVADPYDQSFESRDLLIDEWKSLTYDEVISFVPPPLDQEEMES

Compound | pIC50 [1] | Ratio IC50 (Homo sapiens [2]) | pIC50 [3] | Ratio IC50 (Homo sapiens [4]) | Ratio IC50 (Homo sapiens [5]) | Ratio IC50 (Homo sapiens [6]) | Ratio IC50 (Homo sapiens [7]) | Ratio IC50 (Homo sapiens [8]) | Ratio IC50 (Homo sapiens [9]) | Ratio IC50 (Homo sapiens [10]) | Ratio IC50 (Homo sapiens [11]) | Ratio IC50 (Homo sapiens [12]) | Ratio IC50 (Homo sapiens [13]) | Ratio IC50 (Homo sapiens [14]) | pKd [15] | pIC50 [16]
NC(=O)c1nc(-c2ccncc2)c2ccccn12 | 6.82 |  |  |  |  |  |  |  |  |  |  |  |  |  |  | 
NC(=O)c1nc(-c2ccccc2)ccc1N | 5.38 |  |  |  |  |  |  |  |  |  |  |  |  |  |  | 
NC(=O)c1nnc2ccccc2c1N | 4.43 |  |  |  |  |  |  |  |  |  |  |  |  |  | 5.70 | 4.80
NC(=O)c1nc(-c2ccncc2)ccc1N | 7.52 |  |  |  |  |  |  |  |  |  |  |  |  |  |  | 

These reach a higher pIC50 [1]. Values come first.

pIC50 [1] | Ratio IC50 (Homo sapiens [2]) | pIC50 [3] | Ratio IC50 (Homo sapiens [4]) | Ratio IC50 (Homo sapiens [5]) | Ratio IC50 (Homo sapiens [6]) | Ratio IC50 (Homo sapiens [7]) | Ratio IC50 (Homo sapiens [8]) | Ratio IC50 (Homo sapiens [9]) | Ratio IC50 (Homo sapiens [10]) | Ratio IC50 (Homo sapiens [11]) | Ratio IC50 (Homo sapiens [12]) | Ratio IC50 (Homo sapiens [13]) | Ratio IC50 (Homo sapiens [14]) | Compound | pKd [15] | pIC50 [16]
8.40 | > 100 | 5.57 | > 100 | > 100 | > 100 | > 100 | < 9 | > 100 | > 100 | > 100 | > 100 | > 100 | > 100 | CNc1ccc(-c2ccncc2)nc1C(N)=O |  | 
8.40 | > 100 | 6.14 | 23 | > 100 | > 100 | 86 | 12 | > 100 | > 100 | > 100 | > 100 | > 100 | > 100 | NC(=O)c1nc(-c2ccns2)c2ccccn12 |  | 
